In ChEMBL document CHEMBL1123797, “Antianaphylactic benzophenones and related compounds” (1987):

Key:
Format in all cases: functional
Cavia porcellus [1] = species on record: Cavia porcellus; assay: Inhibition of slow reacting substance of anaphylaxis (SRS-A) release from sensitized guinea pig chopped lung upon antigen challenge at 10 ug/mL
Summary of the method: (§1)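 Guinea pigs sensitized to ovalbumin; lungs taken 3 weeks later, perfused with Tyrode, chopped into 0.5-mm cubes. 100-mg aliquots in Tyrode were preincubated 5 min at 37 °C, then compound or Tyrode and ovalbumin (5 mg in 0.1 mL) were added. Incubation was 15 min at 37 °C with rocking, and supernatant was bioassayed. Unchallenged control gave spontaneous release. Values are % inhibition, mean of ≥4 samples; Student's t-test.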

Cavia porcellus [2] = species on record: Cavia porcellus; assay: Inhibition of histamine release from sensitized guinea pig chopped lung upon antigen challenge at 10 ug/mL.; summary of the method: as §1
Homo sapiens [3] = species on record: Homo sapiens; assay: Inhibition of Slow reacting substance of anaphylaxis (SRS-A) mediator release form passively sensitized human lung upon antigen challenge at 1 ug/mL dose
Summary of the method: (§2)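 Healthy human lung from carcinoma surgery was chopped into 0.5-mm cubes and passively sensitized 18 h at 18 °C with atopic serum from cocksfoot-pollen-allergic patients. Tissue was preincubated 5 min with compound, challenged with pollen extract (0.1 mL, 1000 noon units) and incubated as for guinea pig lung. Supernatant was bioassayed on guinea pig ileum, with mepyramine-treated (0.4 μg/mL) ileum for SRS-A. Values are % inhibition of mediator release.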

Homo sapiens [4] = species on record: Homo sapiens; assay: Inhibition of Slow reacting substance of anaphylaxis (SRS-A) mediator release form passively sensitized human lung upon antigen challenge at 10 ug/mL dose; summary of the method: as §2
Homo sapiens [5] = species on record: Homo sapiens; assay: Inhibition of Histamine mediator release form passively sensitized human lung upon antigen challenge at 1 ug/mL dose; summary of the method: as §2
Homo sapiens [6] = species on record: Homo sapiens; assay: Inhibition of Histamine mediator release form passively sensitized human lung upon antigen challenge at 10 ug/mL dose; summary of the method: as §2
Cavia porcellus [7] = assay: Time of dosing of compound before antigen challenge in conscious sensitized guinea pig at 50 mg/kg po dose; details: dose 50 mg/kg
Summary of the method: (§3)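 Modified Herxheimer test in conscious sensitized guinea pigs, 4-5 per group. Compound was given orally at 25, 50 or 100 mg/kg 2 or 4 h before antigen challenge. Some groups also received mepyramine 0.5 mg/kg sc 0.5 h before challenge. D = mean collapse time of treated/untreated controls; M+D = mean collapse time of compound+mepyramine/mepyramine-dosed controls.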

Cavia porcellus [8] = assay: Mean collapse time after pretreatment with compound and mepyramine divided by mean collapse time of mepyramine-dosed control animals at 50 mg/kg po dose; summary of the method: as §3
Cavia porcellus [9] = assay: Mean collapse time after pretreatment with compound divided by mean collapse time of untreated control animals at 50 mg/kg po dose; summary of the method: as §3

Row | Structure (SMILES) | Inhibition (Cavia porcellus [1]) [%] | also measured
1 | Cc1ccc(C(=O)c2ccc(F)cc2)c(O)c1 | 10 | –
2 | C=C(c1ccc(F)cc1)c1ccc(CC)cc1O | 32 | Inhibition (Cavia porcellus [2]): 0%
3 | CCc1ccc(C(O)c2ccc(F)cc2)c(O)c1 (stereo not drawn) | 34 | Inhibition (Cavia porcellus [2]): 5%
4 | CCc1cc(CC)c(O)c(C(=O)c2ccc(Cl)cc2)c1 | 38 | Inhibition (Cavia porcellus [2]): 9%
5 | CCc1ccc(O)c(C(=O)c2cccc(Cl)c2)c1 | 0 | –
6 | CCc1ccc(O)c(C(=O)c2ccc(Br)cc2)c1 | 10 | –
7 | CCc1ccc(O)c(C(=O)c2ccc(Cl)cc2Cl)c1 | 0 | –
8 | CCc1ccc(O)c(C(=O)c2ccc(Cl)s2)c1 | 21 | –
9 | CCc1ccc(O)c(/C(=N/O)c2ccc(Cl)cc2)c1 | 51 | Inhibition (Homo sapiens [3]): 93%; Inhibition (Homo sapiens [4]): 91%; Inhibition (Homo sapiens [5]): 0%; Inhibition (Homo sapiens [6]): 0%; Inhibition (Cavia porcellus [2]): 28%
10 | Cc1cccc(C(=O)c2ccc(Cl)cc2)c1O | 36 | Inhibition (Homo sapiens [3]): 100%; Inhibition (Homo sapiens [4]): 100%; Inhibition (Homo sapiens [6]): 0%; Inhibition (Cavia porcellus [2]): 6%
11 | CCc1ccc(O)c(/C(=N/O)c2ccc(Cl)cc2Cl)c1 | 0 | –
12 | CCc1ccc(O)c(C(=O)c2ccc(C)s2)c1 | 28 | –
13 | CCc1ccc(O)c(Sc2ccccc2)c1 | 0 | –
14 | CCc1ccc(O)c(C(=O)c2ccc(Cl)c(Cl)c2)c1 | 0 | –
15 | O=C(c1ccccc1)c1ccccc1O | 0 | –
16 | Cc1cccc(/C(=N/O)c2ccc(Cl)cc2)c1O | 52 | Inhibition (Cavia porcellus [2]): 52%
17 | CCc1ccc(O)c(C(=O)c2cccnc2)c1 | 27 | –
18 | CC(=O)c1ccc(O)c(C(=O)c2ccc(Cl)cc2)c1 | 49 | Inhibition (Cavia porcellus [2]): 61%
19 | Cc1ccc(O)c(/C(=N/O)c2ccc(Cl)cc2)c1 | 40 | Inhibition (Cavia porcellus [2]): 59%
20 | CCc1ccc(S(C)(=O)=O)c(C(=O)c2ccc(Cl)cc2)c1 | 17 | –
21 | CCc1ccc(O)c(C(O)c2ccccc2)c1 (stereo not drawn) | 37 | Inhibition (Cavia porcellus [2]): 7%
22 | CCc1ccc(C(=O)c2ccc(Cl)cc2)c(O)c1 | 8 | –

Row | Structure (SMILES) | Inhibition (Cavia porcellus [1]) [%] | also measured
23 | CCc1ccc(O)c(C(=O)c2ccncc2)c1 | 0 | –
24 | CCc1ccc(OC)c(C(O)c2ccc(C)cc2)c1 (stereo not drawn) | 28 | –
25 | CCc1ccc(S(C)(=O)=O)c(C(=O)c2ccc(C)cc2)c1 | 11 | –
26 | CCc1ccc(C(=O)c2cccc(F)c2)c(O)c1 | 26 | –
27 | CCc1ccc(OC)c(C(=O)c2ccc([N+](=O)[O-])cc2)c1 | 0 | Time (Cavia porcellus [7]): 2 h; Activity (Cavia porcellus [8]): 2.1; Activity (Cavia porcellus [9]): 0.8
28 | CCCc1ccc(O)c(C(=O)c2ccc(Cl)cc2)c1 | 0 | –
29 | CCc1ccc(C(=O)O)c(C(=O)c2ccc(Cl)cc2)c1 | 20 | –
30 | CCc1cccc(C(=O)c2ccc(Cl)cc2)c1O | 2 | –
31 | Cc1ccc(O)c(C(=O)c2ccc(Cl)cc2)c1 | 46 | Inhibition (Cavia porcellus [2]): 0%
32 | Cc1cccc(C(=O)c2ccccc2)c1O | 0 | –
33 | CCc1ccc(O)c(C(O)c2ccc(Cl)cc2)c1 (stereo not drawn) | 5 | –
34 | Cc1ccc(C(=O)c2ccc(Cl)cc2)c(O)c1 | 0 | –
35 | C=C(c1ccc(Cl)cc1)c1cc(CC)ccc1O | 3 | –
36 | CCc1ccc(O)c(C(=O)c2ccc3ccccc3c2)c1 | 2 | –
37 | CCc1ccc(OC(C)=O)c(C(=O)c2ccc(C)cc2)c1 | 49 | Inhibition (Cavia porcellus [2]): 9%
38 | CCc1cccc(C(=O)c2ccc(Cl)cc2Cl)c1O | 44 | Inhibition (Homo sapiens [3]): 85%; Inhibition (Homo sapiens [4]): 100%; Inhibition (Homo sapiens [5]): 20%; Inhibition (Homo sapiens [6]): 60%; Inhibition (Cavia porcellus [2]): 8%
39 | CCc1ccc(SC)c(C(=O)c2ccc(Cl)cc2)c1 | 29 | Activity (Cavia porcellus [8]): 2.3; Activity (Cavia porcellus [9]): 0.6
40 | CCc1ccc(SC)c(C(=O)c2ccc(C)cc2)c1 | 32 | Inhibition (Cavia porcellus [2]): 0%
41 | CCc1ccc(O)c(C(=O)c2ccccc2Cl)c1 | 14 | –
42 | CCc1ccc(O)c(C(=O)c2cccc3ccccc23)c1 | 0 | –
43 | CCc1ccc(O)c(/C(=N/O)c2ccc(Cl)c(Cl)c2)c1 | 2 | –
44 | CCc1cccc(/C(=N/O)c2ccccc2)c1O | 13 | –
